Measurements taken from ChEMBL document CHEMBL2086268, “Synthesis, radiolabeling and initial in vivo evaluation of [(11)C]KSM-01 for imaging PPAR-α receptors” (Bioorg Med Chem Lett, 2012).

Key:
Conditions in all cases: in vivo, 1 h; call rule not given here
Kidney [1] = experiment: Drug uptake in wild type mouse kidney at 170 uCi, iv after 60 mins by post-PET gamma counting analysis; type: ADME, organism-based
Procedure, shortened: (§1)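 Biodistribution done after PET: tissues were collected after the 0–60 min dynamic scan following intravenous injection of the 11C-labelled tracer. Transgenic mice with about 15-fold ventricular PPAR-α overexpression were used alongside wild-type littermate controls. Uptake was expressed as %ID/g.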

Liver [2] = experiment: Drug uptake in liver of MHC-PPARalpha overexpressing transgenic mouse at 170 uCi, iv after 60 mins by microPET imaging analysis; type: ADME, organism-based
Procedure, shortened: (§2)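 Dynamic microPET scan over 0–60 min after intravenous injection of the 11C-labelled tracer. Transgenic mice had cardiac-ventricle PPAR-α protein about 15-fold above wild-type littermates. Data were analysed as standard uptake values (SUV).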

Mus musculus = experiment: Drug uptake in MHC-PPARalpha overexpressing transgenic mouse at 170 uCi, iv after 60 mins by microPET imaging analysis relative to wild type control; type: ADME, organism-based
Procedure, shortened: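 Transgenic mice overexpressing PPAR-α in heart (ventricular PPAR-α protein about 15-fold above wild-type) and wild-type littermate controls. Dynamic microPET imaging over 0–60 min after intravenous injection of the carbon-11-labelled radiotracer. Radiochemical purity >98%. Cardiac accumulation was quantified as standard uptake values (SUV) and compared with wild-type animals.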

[3] = Drug uptake in wild type mouse cardiac tissue at 170 uCi, iv after 60 mins by post-PET gamma counting analysis; type: ADME, organism-based, Heart; procedure, shortened: as §1
Muscle tissue [4] = experiment: Drug uptake in wild type mouse muscle at 170 uCi, iv after 60 mins by post-PET gamma counting analysis; type: ADME, organism-based; procedure, shortened: as §1
Muscle tissue [5] = experiment: Drug uptake in muscle of MHC-PPARalpha overexpressing transgenic mouse at 170 uCi, iv after 60 mins by post-PET gamma counting analysis; type: ADME, organism-based; procedure, shortened: as §1
Blood [6] = experiment: Drug uptake in blood of MHC-PPARalpha overexpressing transgenic mouse at 170 uCi, iv after 60 mins by post-PET gamma counting analysis; type: ADME, organism-based; procedure, shortened: as §1
Heart = experiment: Drug uptake in heart of MHC-PPARalpha overexpressing transgenic mouse at 170 uCi, iv after 60 mins by microPET imaging analysis; type: ADME, organism-based; procedure, shortened: as §2
Liver [7] = experiment: Drug uptake in liver of MHC-PPARalpha overexpressing transgenic mouse at 170 uCi, iv after 60 mins by post-PET gamma counting analysis; type: ADME, organism-based; procedure, shortened: as §1
Blood [8] = experiment: Drug uptake in wild type mouse blood at 170 uCi, iv after 60 mins by post-PET gamma counting analysis; type: ADME, organism-based; procedure, shortened: as §1
Spleen [9] = experiment: Drug uptake in wild type mouse spleen at 170 uCi, iv after 60 mins by post-PET gamma counting analysis; type: ADME, organism-based; procedure, shortened: as §1
Lung [10] = experiment: Drug uptake in lungs of MHC-PPARalpha overexpressing transgenic mouse at 170 uCi, iv after 60 mins by post-PET gamma counting analysis; type: ADME, organism-based; procedure, shortened: as §1
Kidney [11] = experiment: Drug uptake in kidney of MHC-PPARalpha overexpressing transgenic mouse at 170 uCi, iv after 60 mins by post-PET gamma counting analysis; type: ADME, organism-based; procedure, shortened: as §1
Liver [12] = experiment: Drug uptake in wild type mouse liver at 170 uCi, iv after 60 mins by post-PET gamma counting analysis; type: ADME, organism-based; procedure, shortened: as §1
[13] = Drug uptake in cardiac tissue of MHC-PPARalpha overexpressing transgenic mouse at 170 uCi, iv after 60 mins by post-PET gamma counting analysis; type: ADME, organism-based, Heart; procedure, shortened: as §1
Lung [14] = experiment: Drug uptake in wild type mouse lungs at 170 uCi, iv after 60 mins by post-PET gamma counting analysis; type: ADME, organism-based; procedure, shortened: as §1
Spleen [15] = experiment: Drug uptake in spleen of MHC-PPARalpha overexpressing transgenic mouse at 170 uCi, iv after 60 mins by post-PET gamma counting analysis; type: ADME, organism-based; procedure, shortened: as §1

In the case of `CC(C)(Sc1ccc(CCN(CCCCC2CCCCC2)C(=O)Nc2ccc(O[11CH3])cc2)cc1)C(=O)O`, the Drug uptake (Kidney [1]) is reported as 2.01 % ID/g, the Drug uptake (Liver [2]) is reported as “Active” and the “fold change (FC)” value (Mus musculus) is reported as 2. It also gave a Drug uptake [3] of 0.479 % ID/g, a Drug uptake (Muscle tissue [4]) of 0.35 % ID/g and a Drug uptake (Muscle tissue [5]) of 0.36 % ID/g. The Drug uptake (Blood [6]) was 0.42 % ID/g, the Drug uptake (Heart) was “Active” and the Drug uptake (Liver [7]) was 55.3 % ID/g. It also gave a Drug uptake (Blood [8]) of 0.42 % ID/g, a Drug uptake (Spleen [9]) of 1.55 % ID/g and a Drug uptake (Lung [10]) of 2.65 % ID/g. The Drug uptake (Kidney [11]) was 2.58 % ID/g, the Drug uptake (Liver [12]) was 60.69 % ID/g and the Drug uptake [13] was 1.09 % ID/g. It also gave a Drug uptake (Lung [14]) of 2.11 % ID/g and a Drug uptake (Spleen [15]) of 1.33 % ID/g.
